The results in this text go back to ChEMBL document CHEMBL2062428, “Cyclooxygenase-1-selective inhibitors based on the (E)-2'-des-methyl-sulindac sulfide scaffold” (J Med Chem, 2012).

For assay [1], the target named is T1, Prostaglandin G/H synthase 1 (Ovis aries) (UniProt P05979).
T1 sequence (whole entry): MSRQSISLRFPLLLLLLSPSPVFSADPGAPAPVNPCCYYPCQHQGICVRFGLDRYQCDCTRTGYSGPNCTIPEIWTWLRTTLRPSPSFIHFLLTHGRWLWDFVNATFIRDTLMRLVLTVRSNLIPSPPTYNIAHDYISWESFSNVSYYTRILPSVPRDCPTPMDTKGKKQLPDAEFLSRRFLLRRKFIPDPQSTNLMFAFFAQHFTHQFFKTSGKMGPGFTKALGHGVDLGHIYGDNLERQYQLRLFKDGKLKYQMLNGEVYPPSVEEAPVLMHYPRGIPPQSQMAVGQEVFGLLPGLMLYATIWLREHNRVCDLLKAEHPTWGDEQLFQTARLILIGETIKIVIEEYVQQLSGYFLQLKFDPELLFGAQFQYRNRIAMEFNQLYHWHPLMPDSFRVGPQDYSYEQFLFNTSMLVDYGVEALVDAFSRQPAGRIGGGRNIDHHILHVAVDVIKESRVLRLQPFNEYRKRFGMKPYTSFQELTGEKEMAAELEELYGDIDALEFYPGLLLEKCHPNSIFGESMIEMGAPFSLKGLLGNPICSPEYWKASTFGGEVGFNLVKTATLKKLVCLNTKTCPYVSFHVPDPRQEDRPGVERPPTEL
The assay is described as follows: Inhibition of ovine COX-1 using [14C] arachidonic acid as substrate at 4 uM preincubated for 17 mins before substrate addition measured after 3 mins by thin-layer chromatographic analysis. The method, boiled down: (§1)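 Purified ovine COX-1 or murine COX-2 preincubated with a single 4 μM inhibitor concentration for 17 min. […] Reaction quenched; radioactive products extracted and quantified. Mean ± SEM of two experiments.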

The target in assay [2] is T2, Prostaglandin G/H synthase 2 (Mus musculus) (UniProt Q05769).
T2 sequence (whole entry): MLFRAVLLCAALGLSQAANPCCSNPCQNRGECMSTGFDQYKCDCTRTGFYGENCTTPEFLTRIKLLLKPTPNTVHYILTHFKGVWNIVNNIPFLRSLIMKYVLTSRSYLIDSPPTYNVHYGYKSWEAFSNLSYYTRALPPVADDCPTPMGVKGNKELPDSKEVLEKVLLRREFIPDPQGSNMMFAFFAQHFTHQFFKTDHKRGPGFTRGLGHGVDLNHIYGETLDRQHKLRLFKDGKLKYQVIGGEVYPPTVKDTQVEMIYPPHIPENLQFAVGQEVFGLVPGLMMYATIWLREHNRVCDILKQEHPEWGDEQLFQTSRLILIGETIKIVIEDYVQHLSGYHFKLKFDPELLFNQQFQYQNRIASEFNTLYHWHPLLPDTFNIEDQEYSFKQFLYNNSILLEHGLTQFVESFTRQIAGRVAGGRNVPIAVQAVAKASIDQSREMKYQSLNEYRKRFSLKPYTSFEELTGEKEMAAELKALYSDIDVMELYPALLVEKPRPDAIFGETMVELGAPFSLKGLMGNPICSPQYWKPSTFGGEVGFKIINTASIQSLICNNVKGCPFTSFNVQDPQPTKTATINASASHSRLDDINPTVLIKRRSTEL
The assay is described as follows: Inhibition of mouse COX-2 using [14C] arachidonic acid as substrate at 4 uM preincubated for 17 mins before substrate addition measured after 3 mins by thin-layer chromatographic analysis. The method, boiled down: as §1

Take `C#Cc1ccc(/C=C2\C=C(CC(=O)O)c3cc(F)ccc32)cc1`: the inhibition in assay [1] came out at 62%; in assay [2] it was 17%.
For `O=C(O)CC1=C/C(=C\c2cccc3cccnc23)c2ccc(F)cc21`, the values for the inhibition in assay [1] and in assay [2] were 51% and 0%, respectively.
Turning to `O=C(O)CC1=C/C(=C\c2ccc(-c3ccc(C(F)(F)F)cc3)cc2)c2ccc(F)cc21`, the inhibition in assay [1] came out at 31%; in assay [2], 15%.
In the same order, the values of `CSc1ccc(/C=C2\C=C(CC(=O)NS(=O)(=O)c3ccc(F)cc3)c3cc(F)ccc32)cc1` are 44% and 20%.
For the molecule `CCOC(=O)C(C)(C)C1=C/C(=C\c2ccc(-c3ccccc3)c(F)c2)c2ccc(F)cc21`, the inhibition in assay [1] amounted to 40%; in assay [2], 15%.
Turning to `O=C(O)CC1=C/C(=C\c2ccc(SC(F)(F)F)cc2)c2ccc(F)cc21`, the inhibition in assay [1] came out at 77%; in assay [2], 35%.
In the same order, the values of `CCOC(=O)C(C)(C)C1=C/C(=C\c2ccc(-c3ccccc3)cc2)c2ccc(F)cc21` are 26% and 2%.
With `CSc1ccc(/C=C2\C=C(CC(=O)NS(=O)(=O)c3ccc(Br)cc3)c3cc(F)ccc32)cc1`, the inhibition in assay [1] was 40%; in assay [2] it was 30%.
In the case of `O=C(O)CC1=C/C(=C\c2ccccc2)c2ccc(F)cc21`, the inhibition in assay [1] was 74%; in assay [2] it was 34%.
As for `O=C(O)CC1=C/C(=C\c2cccc(-c3ccc(F)cc3)n2)c2ccc(F)cc21`, the inhibition came to 17% in assay [1] and 81% in assay [2].
For the molecule `O=C(O)CC1=C/C(=C\c2ccc([S+]([O-])C(F)(F)F)cc2)c2ccc(F)cc21` (stereo not given), the inhibition in assay [1] was 51%; in assay [2] it was 15%.
With `CCOC(=O)C(C)(C)C1=C/C(=C\c2cccc(-c3ccccc3)c2)c2ccc(F)cc21`, the inhibition worked out at 24% in assay [1] and 4% in assay [2].
On to `CCOC(=O)C(C)(C)C1=C/C(=C\c2cccc(-c3ccc(F)cc3)n2)c2ccc(F)cc21`, for which the inhibition worked out at 24% in assay [1] and 21% in assay [2].
In the same order, the values of `CCOC(=O)CC1=C/C(=C\c2ccc(SC)cc2)c2ccc(F)cc21` are 20% and 0%.
As to `CSc1ccc(/C=C2\C=C(CC(=O)NS(=O)(=O)c3ccc(Cl)s3)c3cc(F)ccc32)cc1`, the inhibition stood at 59% in assay [1] and 34% in assay [2].
As to `CSc1ccc(/C=C2\C=C(CC(=O)NS(=O)(=O)c3ccc(OC(F)(F)F)cc3)c3cc(F)ccc32)cc1`, the inhibition in assay [1] was 47%; in assay [2], 32%.
Regarding `CSc1ccc(/C=C2\C=C(CC(=O)OC(C)C)c3cc(F)ccc32)cc1`, the results for the inhibition in assay [1] and in assay [2] were 27% and 0%, respectively.
On the same counts, the results for `O=C(O)CC1=C/C(=C\c2ccc(-c3ccc(F)cc3)cc2)c2ccc(F)cc21` are 33% and 16%.
For `CCOC(=O)CC1=C/C(=C\c2ccc(C(=O)OCC)cc2)c2ccc(F)cc21`, the inhibition in assay [1] was 39%; in assay [2], 0%.
With `O=C(O)CC1=C/C(=C\c2cccc3ccccc23)c2ccc(F)cc21`, the results for the inhibition in assay [1] and in assay [2] were 53% and 7%, respectively.
For the molecule `CSc1ccc(/C=C2\C=C(CC(=O)NS(C)(=O)=O)c3cc(F)ccc32)cc1`, the inhibition in assay [1] was determined as 21%; in assay [2], 7%.
On to `CCOC(=O)C(C)(C)C1=C/C(=C\c2cnc(-c3ccccc3)nc2C)c2ccc(F)cc21`, for which the inhibition in assay [1] is 25%; in assay [2], 9%.
In the same order, the values of `CSc1ccc(-c2ccc(/C=C3\C=C(CC(=O)O)c4cc(F)ccc43)cc2)cc1` are 68% and 18%.
For `O=C(O)CC1=C/C(=C\c2ccc3nccnc3c2)c2ccc(F)cc21`, the inhibition worked out at 31% in assay [1] and 29% in assay [2].
Regarding `O=C(O)CC1=C/C(=C\c2ccc3cccnc3c2)c2ccc(F)cc21`, the inhibition in assay [1] amounted to 58%; in assay [2], 16%.
For the molecule `O=C(O)CC1=C/C(=C\c2ccc(C(=O)O)cc2)c2ccc(F)cc21`, the inhibition in assay [1] was 43%; in assay [2], 0%.
On the same counts, the results for `CS(=O)(=O)c1ccc(-c2cccc(/C=C3\C=C(CC(=O)O)c4cc(F)ccc43)n2)cc1` are 13% and 54%.
On the same counts, the results for `O=C(O)CC1=C/C(=C\c2ccc(Br)cc2)c2ccc(F)cc21` are 73% and 34%.
`O=C(O)CC1=C/C(=C\c2ccc(-c3ccc(F)nc3)cc2)c2ccc(F)cc21`: the values for the inhibition in assay [1] and in assay [2] were 27% and 10%, respectively.
With `O=C(O)CC1=C/C(=C\c2cnc(C3CCCCC3)nc2)c2ccc(F)cc21`, the results for the inhibition in assay [1] and in assay [2] were 45% and 25%, respectively.
In the same order, the values of `Cc1nc(-c2ccccc2)ncc1/C=C1\C=C(CC(=O)O)c2cc(F)ccc21` are 19% and 19%.
With `CSc1ccc(/C=C2\C=C(C(C)(C)C(=O)O)c3cc(F)ccc32)cc1`, the inhibition in assay [1] worked out at 17%; in assay [2], 16%.
`CSc1ccc(/C=C2\C=C(CC(=O)NS(=O)(=O)c3ccc(C(F)(F)F)cc3)c3cc(F)ccc32)cc1`: the inhibition in assay [1] amounted to 48%; in assay [2] it was 19%.
As to `CSc1ccc(/C=C2\C=C(CC(=O)NS(=O)(=O)c3ccc(C)cc3)c3cc(F)ccc32)cc1`, the inhibition in assay [1] was 55%; in assay [2] it was 20%.
Take `O=C(CC1=C/C(=C\c2ccc(-c3ccccc3)cc2)c2ccc(F)cc21)NS(=O)(=O)C(F)(F)F`: the inhibition in assay [1] worked out at 99%; in assay [2], 15%.
As to `O=C(O)CC1=C/C(=C\c2cccc(-c3ccc4c(c3)OCO4)n2)c2ccc(F)cc21`, the inhibition in assay [1] came to 59%; in assay [2], 43%.
With `O=C(O)CC1=C/C(=C\c2cccc(-c3cccs3)n2)c2ccc(F)cc21`, the inhibition in assay [1] is 15%; in assay [2], 28%.
On the same counts, the results for `COc1ccc(S(=O)(=O)NC(=O)CC2=C/C(=C\c3ccc(SC)cc3)c3ccc(F)cc32)cc1` are 58% and 8%.
As for `O=C(O)CC1=C/C(=C\c2ccc(-c3ccccc3)nc2)c2ccc(F)cc21`, the inhibition in assay [1] was 55%; in assay [2], 5%.
Take `CSc1ccc(/C=C2\C=C(CC(=O)NS(=O)(=O)c3ccc(C(C)C)cc3)c3cc(F)ccc32)cc1`: the figures for the inhibition in assay [1] and in assay [2] were 45% and 2%, respectively.
In the same order, the values of `COc1ccc(/C=C2\C=C(CC(=O)O)c3cc(F)ccc32)cc1` are 62% and 22%.
Regarding `CCOC(=O)C(C)C1=C/C(=C\c2ccc(-c3ccccc3)cc2)c2ccc(F)cc21` (stereo not given), the values for the inhibition in assay [1] and in assay [2] were 30% and 0%, respectively.
Take `Cc1ccc(/C=C2\C=C(CC(=O)O)c3cc(F)ccc32)cc1`: the inhibition amounted to 52% in assay [1] and 13% in assay [2].
In the same order, the values of `O=C(O)CC1=C/C(=C\c2cnc(-c3ccccc3)nc2)c2ccc(F)cc21` are 35% and 8%.
For `COc1ccc2c(c1)C(CC(=O)O)=C/C2=C\c1ccc(-c2ccccc2)cc1`, the inhibition turned out to be 38% in assay [1] and 2% in assay [2].
As to `CCOC(=O)C(C)(C)C1=C/C(=C\c2cn(C)c3ccccc23)c2ccc(F)cc21`, the inhibition in assay [1] was 47%; in assay [2], 22%.
In the case of `CSc1ccc(/C=C2\C=C(CC(=O)NS(=O)(=O)c3ccccc3C)c3cc(F)ccc32)cc1`, the inhibition in assay [1] amounted to 60%; in assay [2] it was 36%.
On the same counts, the results for `O=C(O)CC1=C/C(=C\c2ccc(F)c3ccccc23)c2ccc(F)cc21` are 61% and 22%.
Consider `O=C(O)CC1=C/C(=C\c2ccc3cccnc3n2)c2ccc(F)cc21`, for which the inhibition is 14% in assay [1] and 42% in assay [2].
As for `COc1ccc(-c2cccc(/C=C3\C=C(CC(=O)O)c4cc(F)ccc43)n2)cc1`, the inhibition in assay [1] amounted to 35%; in assay [2] it was 56%.

As a reminder, the inhibition is the percentage by which the read-out fell short of the control.
